ChEMBL document CHEMBL4725355, “Design, Synthesis, and Preclinical Evaluation of 3-Methyl-6-(5-thiophenyl)-1,3-dihydro-imidazo[4,5-b]pyridin-2-ones as Selective GluN2B Negative Allosteric Modulators for the Treatment of Mood Disorders” (J Med Chem, 2020)
≈ marks a conversion by molar mass, not a printed value.

Legend:
[1] = molecular target: Voltage-gated inwardly rectifying potassium channel KCNH2 (Homo sapiens, UniProt Q12809); test: Inhibition of human ERG expressed in CHO cells measured after 5 mins by Qpatch method; format: cell-based
How it was run: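 CHO cells stably expressing hERG, whole-cell QPatch. Vehicle applied 5 min, then 0.3, 3.0, 10 and 30 µM in rising order, each concentration applied twice. Current measured after 5 min as the average of 3 voltage pulses; block taken relative to vehicle pretreatment, mean ± SEM.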

[2] = Half life in Sprague-Dawley rat at 0.5 mg/kg, iv or 2.5 mg/kg, po using 1:1 PEG-400/water formulation by LC-MS/MS analysis; format: ADME, organism-based; details: in vivo
How it was run: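 Rats dosed 0.5 mg/kg i.v. and 2.5 mg/kg p.o., n=3 ± SD. Default vehicle is 20% HP-β-CD; one PK set used 1:1 PEG400/water and another 30% SBE-β-CD.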

[3] = Cmax in Sprague-Dawley rat brain at 3 mg/kg, po after 2 hrs by LC-MS/MS analysis; format: ADME, organism-based; set-up: route oral, dose 3 mg/kg, time 2 hrs
How it was run: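 Oral dose of 3 mg/kg in 20% HP-β-CD to rats. Brain concentration was measured alongside ex vivo GluN2B occupancy over a 6 h time course (0.5, 2 and 6 h), n=2.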

[4] = Drug level in Sprague-Dawley rat brain cerebellum at 0.03 mg/kg, iv after 120 min by LC-MS/MS analysis; format: ADME, organism-based; details: read-out: Drug uptake
How it was run: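 Rats (n=3 per group) received a single IV dose of 0.03 mg/kg in 50% (w/v) PEG/water at pH 7.4 and were sacrificed at 5, 10, 30, 60 and 120 min. Cerebellum, cortex, striatum and hippocampus were weighed, homogenized and analyzed by LC-MS/MS, with levels normalized to tissue weight.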

[5] = Drug level in Sprague-Dawley rat brain hippocampus at 0.03 mg/kg, iv after 60 min by LC-MS/MS analysis; format: ADME, organism-based; details: read-out: Drug uptake
How it was run: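 Single i.v. dose of 0.03 mg/kg in 50% (w/v) PEG/water, pH 7.4; rats n=3 per group, killed at 5, 10, 30, 60 and 120 min. Cerebellum, cortex, striatum and hippocampus dissected, weighed and homogenized; drug quantified by LC-MS/MS and normalized to tissue weight. P<0.05 taken as significant versus cerebellum.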

[6] = Ex vivo receptor occupancy at GluN2B in po dosed Sprague-Dawley rat assessed as 3-[3H] 1-(azetidin-1-yl)-2-[6-(4-fluoro-3-methyl-phenyl)pyrrolo[3,2-b]pyridin-1-yl]-ethanone labelling measured after 60 mins by autoradiography; format: functional, organism-based
How it was run: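 Oral dosing at 8 dose levels in 20% HP-β-CD; 3 rats per group. GluN2B occupancy in hippocampus measured 60 min post dose by ex vivo radiotracer autoradiography and calculated versus naïve controls, mean ± SEM. Plasma concentrations paired with occupancy to derive EC50 and dose ED50.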

[7] = Intrinsic clearance in cynomolgus monkey liver microsomes at 1 uM after 5 to 60 mins in presence of NADPH by LC-MS/MS analysis; format: ADME, Macaca fascicularis, Microsome; details: time 5-60 min, read-out: CLH
Cytochrome P450 3A4 = Cytochrome P450 3A4 (Homo sapiens, UniProt P08684); test: Time-dependent inhibition of CYP3A4 in human liver microsomes at 10 uM using testosterone as substrate by LC-MS/MS analysis; format: ADME
How it was run: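 CYP3A4 time-dependent inhibition in human liver microsomes. The compound (0.4 to 10 μM) was tested with and without 30 min preincubation. IC50 was taken from percent activity remaining versus vehicle, averaged over two independent experiments. A >2-fold IC50 shift after preincubation was the threshold for time-dependent inhibition.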

[8] = Half life in dog at 0.1 mg/kg, iv by LC-MS/MS analysis; format: ADME, organism-based, Canis lupus familiaris; details: in vivo
[9] = Volume of distribution at steady state in Sprague-Dawley rat at 0.5 mg/kg, iv by LC-MS/MS analysis; format: ADME, organism-based; details: in vivo, read-out: Vdss
How it was run: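 Rat PK at 0.5 mg/kg i.v. and 2.5 mg/kg p.o., vehicle 20% HP-β-CD. n=3, values given as mean ± SD.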

[10] = Tmax in monkey at 0.5 mg/kg, po by LC-MS/MS analysis; format: ADME, organism-based, Macaca mulatta; details: rhesus monkey, in vivo
[11] = Clearance in monkey at 0.1 mg/kg, iv by LC-MS/MS analysis; format: ADME, organism-based, Macaca mulatta; details: rhesus monkey, in vivo
[12] = Volume of distribution at steady state in monkey at 0.1 mg/kg, iv by LC-MS/MS analysis; format: ADME, organism-based, Macaca mulatta; details: rhesus monkey, in vivo, read-out: Vdss
[13] = Oral bioavailability in mouse at 2.5 mg/kg by LC-MS/MS analysis; format: ADME, organism-based; details: in vivo
[14] = Cmax in Sprague-Dawley rat at 500 mg/kg, po administered via gavage after 24 hrs using HPMC formulation by LC-MS/MS analysis; format: ADME, organism-based; set-up: route oral, time 24 hrs, dose 500 mg/kg; details: in vivo
How it was run: (§1)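 Single oral gavage dose to male Sprague Dawley rats, 3 per dose level. Vehicles were a standard suspension in 5% HPMC (125, 250, 500 or 1000 mg/kg) or a nanosuspension (API:polymer 4:1), with stock diluted in vehicle on the day of dosing (100, 250 or 500 mg/kg). Blood was sampled at time points from 0.5 to 24 h.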

[15] = Cmax in Sprague-Dawley rat at 1000 mg/kg, po administered via gavage after 24 hrs using HPMC formulation by LC-MS/MS analysis; format: ADME, organism-based; set-up: route oral, dose 1000 mg/kg, time 24 hrs; details: in vivo; how it was run: as §1
[16] = Tmax in Sprague-Dawley rat at 500 mg/kg, po administered via gavage after 24 hrs using HPMC formulation by LC-MS/MS analysis; format: ADME, organism-based; details: in vivo
How it was run: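 Single oral gavage of a 5% HPMC suspension at 125, 250, 500 or 1000 mg/kg to male Sprague Dawley rats, 3 per group. Plasma was sampled at 6 time points from 0.5 to 24 h.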

[17] = AUC (0 to 24 hrs) in Sprague-Dawley rat at 250 mg/kg, po administered via gavage after 24 hrs using HPMC formulation by LC-MS/MS analysis; format: ADME, organism-based; set-up: route oral, dose 250 mg/kg, time <=24; details: in vivo; how it was run: as §1
[18] = AUC (0 to 24 hrs) in Sprague-Dawley rat at 500 mg/kg, po administered via gavage after 24 hrs using HPMC formulation by LC-MS/MS analysis; format: ADME, organism-based; set-up: route oral, dose 500 mg/kg, time <=24; details: in vivo; how it was run: as §1
[19] = Ratio of Cmax in Sprague-Dawley rat at 1000 mg/kg, po administered via gavage after 24 hrs using HPMC formulation by LC-MS/MS analysis to EC70 for ex vivo receptor occupancy at GluN2B in po dosed Sprague-Dawley rat assessed as 3-[3H] 1-(azetidin-1-yl)-2-[6-(4-fluoro-3-methyl-phenyl)pyrrolo[3,2-b]pyridin-1-yl]-ethanone labelling; format: ADME, organism-based
[20] = AUC (0 to 24 hrs) in Sprague-Dawley rat at 500 mg/kg, po administered via gavage after 24 hrs using nanosuspension formulation by LC-MS/MS analysis; format: ADME, organism-based; set-up: route oral, dose 500 mg/kg, time <=24; details: in vivo; how it was run: as §1
[21] = Toxicity in Sprague-Dawley rat assessed as change in behavior at 500 mg/kg/day, po administered as nanosuspension measured after 2 days; format: organism-based; details: in vivo, 48 h, time 2 day
How it was run: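 Repeated daily oral dosing of a nanosuspension to rats for 14 days, with 500 mg/kg/day as the high dose. Clinical observations were recorded, and animals were moved to individual caging on Day 6.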

[22] = Protein binding in rat plasma assessed as unbound fraction at 0.5 uM after 6 hrs by equilibrium dialysis method; format: ADME, cell-free
[23] = Rattus norvegicus, Sprague-Dawley, po, 1 h, time 60 min

Chain of Voltage-gated inwardly rectifying potassium channel KCNH2 (Q12809 whole entry): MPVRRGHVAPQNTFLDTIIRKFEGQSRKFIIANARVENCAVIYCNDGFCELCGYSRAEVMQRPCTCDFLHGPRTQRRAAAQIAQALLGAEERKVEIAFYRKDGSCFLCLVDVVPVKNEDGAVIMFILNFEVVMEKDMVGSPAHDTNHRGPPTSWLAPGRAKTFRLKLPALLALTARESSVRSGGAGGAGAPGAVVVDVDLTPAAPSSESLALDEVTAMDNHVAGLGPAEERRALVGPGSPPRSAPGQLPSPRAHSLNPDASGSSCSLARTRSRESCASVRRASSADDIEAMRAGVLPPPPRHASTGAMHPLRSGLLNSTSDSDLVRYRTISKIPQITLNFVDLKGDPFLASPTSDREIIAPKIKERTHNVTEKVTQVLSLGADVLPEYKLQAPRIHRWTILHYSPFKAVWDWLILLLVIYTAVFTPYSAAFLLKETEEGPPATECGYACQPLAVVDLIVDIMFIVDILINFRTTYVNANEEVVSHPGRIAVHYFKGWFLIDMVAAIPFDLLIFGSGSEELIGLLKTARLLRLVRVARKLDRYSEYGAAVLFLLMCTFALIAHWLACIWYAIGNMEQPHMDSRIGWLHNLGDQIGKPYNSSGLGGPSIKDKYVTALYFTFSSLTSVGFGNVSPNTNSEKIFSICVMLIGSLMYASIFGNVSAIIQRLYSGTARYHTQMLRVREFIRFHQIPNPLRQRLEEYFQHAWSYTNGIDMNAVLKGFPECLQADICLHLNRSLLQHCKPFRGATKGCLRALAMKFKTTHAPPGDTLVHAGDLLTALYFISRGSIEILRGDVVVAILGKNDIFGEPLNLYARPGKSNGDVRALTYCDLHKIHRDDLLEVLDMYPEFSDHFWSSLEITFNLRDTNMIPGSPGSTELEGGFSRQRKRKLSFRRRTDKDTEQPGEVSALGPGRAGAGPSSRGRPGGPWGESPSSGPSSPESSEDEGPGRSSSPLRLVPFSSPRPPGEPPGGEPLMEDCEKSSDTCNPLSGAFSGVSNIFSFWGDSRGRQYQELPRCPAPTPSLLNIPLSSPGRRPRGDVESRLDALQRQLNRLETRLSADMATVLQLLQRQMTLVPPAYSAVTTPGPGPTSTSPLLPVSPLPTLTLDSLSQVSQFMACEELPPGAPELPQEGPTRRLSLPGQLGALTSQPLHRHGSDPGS
Chain of Cytochrome P450 3A4 (P08684 whole entry): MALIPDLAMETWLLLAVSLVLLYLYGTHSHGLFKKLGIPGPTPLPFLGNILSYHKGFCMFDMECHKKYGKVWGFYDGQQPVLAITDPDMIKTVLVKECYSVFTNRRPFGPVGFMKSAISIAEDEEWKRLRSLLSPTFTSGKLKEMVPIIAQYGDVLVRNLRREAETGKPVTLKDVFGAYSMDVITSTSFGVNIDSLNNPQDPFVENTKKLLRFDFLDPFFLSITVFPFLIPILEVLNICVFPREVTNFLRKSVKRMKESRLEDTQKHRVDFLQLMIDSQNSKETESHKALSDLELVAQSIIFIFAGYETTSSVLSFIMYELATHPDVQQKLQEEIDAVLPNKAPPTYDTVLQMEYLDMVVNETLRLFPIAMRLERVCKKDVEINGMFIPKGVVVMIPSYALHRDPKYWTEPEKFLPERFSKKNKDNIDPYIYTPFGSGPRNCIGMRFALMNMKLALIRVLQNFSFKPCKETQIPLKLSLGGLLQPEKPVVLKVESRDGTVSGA

Cn1c(=O)n(CC(=O)N2CCC2)c2cc(-c3ccc(C(F)(F)F)s3)cnc21
IC50 [1]: > 30 µM
half-life [2]: 48 min
Cmax [3]: 765 ng/g
concentration at 2 h [4]: 6.9 ng/mL
concentration at 1 h [5]: 20.9 ng/mL
EC50 ([6]; Rattus norvegicus, Sprague-Dawley): 0.407 µg/mL (≈ 1.03 µM)
ED50 [6, 23]: 0.86 mg/kg
ED70 [6, 23]: 1.44 mg/kg
EC70 ([6]; time 60 min, 1 h): 0.716 µg/mL (≈ 1.81 µM)
fEC70 ([6]; time 60 min, 1 h): 40 ng/mL
microsomal CLint at 1 µM [7]: 16.6 µL/min/mg
TDI (Cytochrome P450 3A4): Not Active
half-life [8]: 48 min
Vd [9]: 1.9 L/kg
Tmax [10]: 60 min
clearance [11]: 9 mL/min/kg
Vd [12]: 0.8 L/kg
bioavailability [13]: 69%
Cmax [14]: 6140 ng/mL
Cmax [15]: 7010 ng/mL
Tmax [16]: 60 min
AUC(0-t) [17]: 19700 ng·h/mL
AUC(0-t) [18]: 22500 ng·h/mL
Ratio [19]: 10
AUC(0-t) [20]: 156000 ng·h/mL
Activity [21]: Toxic
fraction unbound at 6 h, 0.5 µM [22]: 0.053
